Activity calls are given as the source filed them. The rule behind the calls is not given here.
Columns and labels:
Planktothrix perornata [1] = assay: Antialgal activity against Oscillatoria perornata assessed as lowest complete inhibition concentration measured for 4 daysos; type: functional
How it was run: (§1)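 Cyanobacteria (O. perornata, O. agardhii, Pseudanabaena LW397) and the green alga S. capricornutum were each maintained in continuous steady-state culture. Compound in dichloromethane was dried in quartz 96-well plates, then 200 µL culture was added. Final concentrations were 0.1, 1.0, 10.0 and 100.0 µM, in triplicate, and experiments were repeated. Plates were held at 29 °C under continuous light, and A650 was read every 24 h for 4 days. LOEC, LCIC and 96-h IC50 were taken from mean absorbance graphs.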

Planktothrix agardhii [2] = assay: Antialgal activity against Planktothrix agardhii assessed as lowest complete inhibition concentration measured for 4 days; type: functional; how it was run: as §1
[3] = tested on: Selenastrum capricornutum; assay: Antialgal activity against Selenastrum capricornutum assessed as lowest complete inhibition concentration measured for 4 days; type: functional; how it was run: as §1
Colletotrichum acutatum = assay: Antifungal activity against Colletotrichum acutatum assessed as growth inhibition at 50 to 150 uM measured up to 72 hr by 96-well microtiter assay; type: functional, organism-based
How it was run: (§2)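 Filamentous-fungus broth microdilution in 96 wells, adapted from NCCLS M27A, with benomyl, azoxystrobin and captan as standards. Conidia came from 7–10-day PDA cultures, were filtered and set to 1.0 × 10^6 conidia/mL by A625 standard curve. Compounds were tested at 50.0, 100.0 and 150.0 µM. Growth was read as A620 at 0, 24, 48 and 72 h, plus 120 h for Phomopsis species. Percent inhibition was pooled from two experiments.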

Colletotrichum fragariae = assay: Antifungal activity against Colletotrichum fragariae assessed as growth inhibition at 50 to 150 uM measured up to 72 hr by 96-well microtiter assay; type: functional, organism-based; how it was run: as §2
Pseudanabaena sp. [4] = assay: Antialgal activity against Pseudanabaena sp. LW397 assessed as lowest complete inhibition concentration measured for 4 days; type: functional; how it was run: as §1
Diaporthe ampelina = assay: Antifungal activity against Diaporthe ampelina assessed as growth inhibition at 50 to 150 uM measured up to 120 hr by 96-well microtiter assay; type: functional, organism-based; how it was run: as §2
[5] = tested on: Selenastrum capricornutum; assay: Antialgal activity against Selenastrum capricornutum assessed as lowest observed effect concentration measured for 4 days; type: functional; how it was run: as §1
Pseudanabaena sp. [6] = assay: Antialgal activity against Pseudanabaena sp. LW397 assessed as lowest observed effect concentration measured for 4 days; type: functional; how it was run: as §1
Phomopsis obscurans [7] = assay: Antifungal activity against Phomopsis obscurans assessed as growth inhibition at 50 uM measured at 120 hr by 96-well microtiter assay; conditions: Paraphomopsis obscurans
Fusarium oxysporum = assay: Antifungal activity against Fusarium oxysporum assessed as growth inhibition at 50 to 150 uM measured up to 72 hr by 96-well microtiter assay; type: functional, organism-based; how it was run: as §2
[8] = tested on: Colletotrichum gloeosporioides; assay: Antifungal activity against Colletotrichum gloeosporioides assessed as growth inhibition at 50 to 150 uM measured up to 72 hr by 96-well microtiter assay; type: functional, organism-based; how it was run: as §2
Phomopsis obscurans [9] = assay: Antifungal activity against Phomopsis obscurans assessed as growth inhibition at 50 uM measured at 120 hr by 96-well microtiter assay; type: functional; conditions: Paraphomopsis obscurans; how it was run: as §2
Planktothrix agardhii [10] = assay: Antialgal activity against Planktothrix agardhii assessed as lowest observed effect concentration measured for 4 days; type: functional; how it was run: as §1
Planktothrix perornata [11] = assay: Antialgal activity against Oscillatoria perornata assessed as lowest observed effect concentration measured for 4 days; type: functional; how it was run: as §1
Phomopsis obscurans [12] = assay: Antifungal activity against Phomopsis obscurans assessed as growth inhibition at 50 to 150 uM measured up to 120 hr by 96-well microtiter assay; type: functional, organism-based; conditions: Paraphomopsis obscurans; how it was run: as §2
Planktothrix perornata [13] = assay: Antialgal activity against Oscillatoria perornata assessed as inhibition measured for 96 hr; type: functional, organism-based; how it was run: as §1
[14] = tested on: Colletotrichum gloeosporioides; assay: Antifungal activity against Colletotrichum gloeosporioides assessed as growth inhibition at 150 µM measured at 72 hr by 96-well microtiter assay
[15] = tested on: Colletotrichum gloeosporioides; assay: Antifungal activity against Colletotrichum gloeosporioides assessed as growth inhibition at 150 µM measured at 48 hr by 96-well microtiter assay
[16] = tested on: Selenastrum capricornutum; assay: Antialgal activity against Selenastrum capricornutum assessed as inhibition measured for 96 hr; type: functional, organism-based; how it was run: as §1
Pseudanabaena sp. [17] = assay: Antialgal activity against Pseudanabaena sp. LW397 assessed as inhibition measured for 96 hr; type: functional, organism-based; conditions: LW397, 96 h; how it was run: as §1
Botrytis cinerea = assay: Antifungal activity against Botryotinia fuckeliana assessed as growth inhibition at 50 to 150 uM measured up to 72 hr by 96-well microtiter assay; type: functional, organism-based; how it was run: as §2

SMILES	Activity (Planktothrix perornata [1])	Activity (Planktothrix agardhii [2])	Activity [3]	growth inhibition (GI) (Colletotrichum acutatum)	growth inhibition (GI) (Colletotrichum fragariae)	Activity (Pseudanabaena sp. [4])	growth inhibition (GI) (Diaporthe ampelina)	Activity [5]	Activity (Pseudanabaena sp. [6])	inhibition at 50 µM (Phomopsis obscurans [7])	growth inhibition (GI) (Fusarium oxysporum)	growth inhibition (GI) [8]	inhibition at 50 µM (Phomopsis obscurans [9])	Activity (Planktothrix agardhii [10])	Activity (Planktothrix perornata [11])	growth inhibition (GI) (Phomopsis obscurans [12])	IC50 (Planktothrix perornata [13])	IC50 [16]	further results
COc1ccc([C@H]2OC[C@H]3[C@@H]2CO[C@@H]3c2ccc(OC)c(OC)c2)cc1OC [(+)-EUDESMIN]	>100 µM	>100 µM	>100 µM	Active	Active	100 µM	Active	100 µM	100 µM	> 80%	Active	Active	> 80%	>100 µM	10 µM	Active			
COc1c2ccoc2nc2c(OC)c(OCC3OC3(C)C)ccc12 (centres undefined) [ANHYDROEVOXINE]				Active	Active		Active			> 80%	Active	Active	> 80%			Active			
CC1(C)C=Cc2c(O)nc3ccccc3c2O1 [FLINDERSINE]	100 µM	>100 µM	100 µM	Active	Active	>100 µM	Active	10 µM	>100 µM	> 80%	Active	Active	> 80%	>100 µM	10 µM	Active	15.9 µM	17.8 µM	inhibition (INH) [14]: <40%; inhibition (INH) [15]: >65%
COc1ccc2[nH]c(=O)c3c(c2c1)OC(C)(C)C=C3 [HAPLAMINE]	10 µM	>100 µM	100 µM	Active	Active	100 µM	Active	10 µM	1 µM	> 80%	Active	Active	> 80%	>100 µM	1 µM	Active	1.8 µM	15.9 µM	IC50 (Pseudanabaena sp. [17]): 2 µM; growth inhibition (GI) (Botrytis cinerea): Active
